Calls of active or inactive are those of the source.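 How the source made its calls: active means a full or partial loss of lipid-probe fluorescence in the fish gall bladder, intestine or both, judged by eye; inactive means no fluorescence loss, or compound toxic to the fish.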
Test: inhibitors of larval lipid processing in zebrafish, primary screen, whole organism, PED6 fluorescence, gall bladder and intestine (AID 686);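 further: larvae 5 to 7 days old with five fish per well; signal comes from phospholipase A2 cleavage of quenched PED6 carried via bile; overnight exposure to compound and PED6 before scoring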
Details: Zebrafish larvae PED6 lipid processing, fluorescence scoring; screened at 20 µM (by protocol)
Method in brief: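 Test system – live zebrafish larvae aged 5-7 days, whole organism · Buffer or medium – E3 fish medium · Reagent – quenched phospholipase substrate PED6, 100 nM final, ingested by larvae · Doses – 20 µM single dose · Incubation – overnight compound and PED6 incubation · Technique – visual fluorescence microscopy scoring of gall bladder, gut · Read-out basis – visual per-well fluorescence inhibition score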

| Structure (SMILES) | outcome |
| --- | --- |
| Cc1cc(C)n(S(=O)(=O)/C=C/c2ccccc2)n1 | inactive |
| N#Cc1nc(-c2ccc(F)cc2)oc1N1CCCC1 | inactive |
| CCOC(=O)c1[nH]c2ccc(C)cc2c1N=CN(CC)CC | inactive |
| Cn1c(NCCCO)nc2c1c(=O)n(Cc1ccccc1F)c(=O)n2C | inactive |
| C=CCOc1ccc(/C(O)=C2/C(=O)C(=O)N(CCCN3CCOCC3)C2c2ccc(OC)cc2)cc1 (stereo not given) | inactive |
| CCOc1ccc2c(c1)n([O-])c1c([n+]2=O)CCCC1 | inactive |
| CCCC(=O)N1CCc2[nH]c3ccccc3c2C1 | inactive |
| CCN(CC)c1nc(N2CCOCC2)c(C#N)c2c1CN(C)CC2 | inactive |
| CN1C(=O)C2(c3ccccc31)C1CCCC=C1C(C#N)=C(N)C2(C#N)C#N (stereo not given) | inactive |
| Cc1sc(-n2c(C)ccc2C)c(C#N)c1C | inactive |
| CCN(CC)CCN1C(=O)C(O)=C(C(C)=O)C1c1ccc(OC)c(OC)c1 (stereo not given) | inactive |
| CCOC(=O)C(C(=O)OCC)N(C#N)c1nc(SC)nc(N(C)C)n1 | inactive |
| CCSc1nnc(NC(=O)C(C)(C(F)(F)F)C(F)(F)F)s1 | inactive |
| CC(C)=CCC(C)(C)CNC(=O)NC1CCCCC1 | inactive |
| CCCOC(=O)CSC1=C(C#N)C(c2ccc3c(c2)OCO3)CC(=O)N1 (stereo not given) | inactive |
| COc1ccc(N2CC(=O)N(c3ccc(OC)c(OC)c3)CC2=O)cc1OC | inactive |
| CCCCCCOc1ccc(C(=O)n2cnc(N)n2)cc1 | inactive |
| CCSc1nc2sc3c(c2c2nnc(SCC(=O)NCc4ccco4)n12)CCCC3 | inactive |
| C=CCc1cccc(CNc2nc3ccccc3n2C(C)C)c1O | inactive |
| O=C(Nc1ccc(N2CCN(C(=O)c3ccccc3)CC2)c(Cl)c1)c1ccc(Br)o1 | inactive |

| Structure (SMILES) | outcome |
| --- | --- |
| COc1ccc(NC(=O)c2c(C)cc(=O)oc2C)c(OC)c1 | inactive |
| Cc1c(C)[n+](=O)c2c(n1[O-])CCC2 | inactive |
| COC(=O)CCc1c(C)[nH]c(=S)[nH]c1=O | inactive |
| CCOC(=O)C1=C(N)n2c(s/c(=C\c3cccnc3)c2=O)=C(C(=O)OC)C1c1cccnc1 (stereo not given) | inactive |
| COc1ccc(CNc2oc(COc3ccc(Cl)cc3)nc2C#N)cc1 | inactive |
| CC1(C)Cc2[nH]c(=O)c(C#N)cc2CS1 | inactive |
| COc1ccccc1C1CC(c2ccc(Cl)cc2)Nc2nc(N)nn21 (stereo not given) | inactive |
| CCOC(=O)C(C)Oc1ccc2c(C)cc(=O)oc2c1C(C)=O (stereo not given) | inactive |
| CCC1(C)Cc2c(sc(NC(=O)CCC(=O)O)c2C#N)CO1 (stereo not given) | inactive |
| Cc1cc(C)n(CC(=O)c2ccccc2)c(=O)c1C#N | inactive |
| COc1cccc(Cn2c(NCc3ccccn3)nc3c2c(=O)n(C)c(=O)n3C)c1 | inactive |
| O=C(NCCCN1CCOCC1)C1(c2ccccc2)CCOCC1 | inactive |
| O=C(NCc1ccco1)c1ccc(=O)[nH]n1 | inactive |
| CC(NC(=O)CSc1nc2c(cc1C#N)CN(C)CC2)c1ccccc1 (stereo not given) | inactive |
| COc1cccc(C(=O)OC2CCCN(C)C2)c1 (stereo not given) | inactive |
| Cn1c(=O)[nH]c(=O)c2c1nc(N1CCN(c3cccc(Cl)c3)CC1)n2CCCc1ccccc1 | inactive |
| CCOC(=O)c1[nH]c2ccc(OC)cc2c1NC(=O)CCN1CCCC(C)C1 (stereo not given) | inactive |
| O=C(NCc1ccccc1)C1C(=O)N(Cc2ccccc2)C(=O)C1C1(O)CCCC1 (stereo not given) | inactive |
| COC(=O)c1ccccc1NC(=O)C1COc2ccccc2O1 (stereo not given) | inactive |
| CCOC(=O)c1[nH]c2ccccc2c1N=CN(CC)CC | inactive |
